Source: PubChem BioAssay (several laboratories)
Hits are enriched below; roughly 1.3% of the tested compounds scored in any of these assays.
MDM2 E3 inh: Mdm2 E3 ligase (human) inhibition. signal enhancement, % at 5 µM. Q00987. cell-based MDM2 ubiquitination luciferase reporter, 2 h; 0 = plate control, 100 = twice control, blank-subtracted. 210,000 compounds, 0.11% hits;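 active = signal enhancement of 30% or more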;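 also: luminescence tracks abundance of the self-degrading MDM2-luciferase fusion protein; higher signal means inhibition of MDM2 E3 ligase activity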
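system = mammalian cells stably expressing self-ubiquitinating, self-degrading MDM2 E3–luciferase fusion | quantity = 2000 cells per well seeded | incubation = 4 h cell settling then 2 h compound exposure, 37 °C | signal = SteadyLite luminescence, 15 min reagent step | benchmarks = plate control and blank wells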
H9c2 TAG inh: triacylglycerol accumulation inhibition. 230,000 compounds, 0.66% hits. inhibition, % at 12.5 µM. H9c2 cells, Nile Red lipid (TAG) fluorescence; cells loaded with 200 µM oleic acid;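 active = pattern-corrected inhibition of lipid staining of at least 50% with the nuclear-stain viability signal not falling by more than 50%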;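 also: 0% = DMSO wells and 100% = triacsin C control wells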
Rad51 HR inh: blocks human Rad51 in homologous recombination | hRad51 DNA strand exchange, fluorescence dequenching | 200,000 compounds, 0.085% hits | inhibition, % at 10 µM | Q06609;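 active = inhibition above 40% at the single screening dose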;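 also: 0% = DMSO control wells and 100% = blanks with heterologous ssDNA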
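material = hRad51 filaments on single-stranded DNA | reagent = Donor/quencher-labelled 47-bp dsDNA substrate | compound = 10 µM final, single point | schedule = strand-exchange reaction 15 min at room temperature | measured by = fluorescein emission 520 nm, excitation 485 nm | read-out basis = % inhibition versus plate control and blank means | benchmarks = plate controls and plate blanks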
PKD1 inh: PKD1 (human) kinase inhibition; Q15139; PKD1 kinase fluorescence polarization assay; inhibition, % (test concentration not listed); 200,000 compounds, 0.056% hits; AID 797; in the data active = inhibition above about 50%
Hck Nef HTS: inhibitors of human Hck kinase activated by Nef | P08631 | Recombinant Hck-YEEI plus Nef, Z-Lyte FRET kinase assay | inhibition, % at 20 µM | 220,000 compounds, 0.68% hits;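 active = Hck-Nef kinase inhibition above about 50%, limit read from the data; inactive = inhibition below that limit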;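 also: 0% = DMSO with Hck plus Nef and 100% = Hck alone without Nef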
Target sequence (P08631 whole entry, looked up): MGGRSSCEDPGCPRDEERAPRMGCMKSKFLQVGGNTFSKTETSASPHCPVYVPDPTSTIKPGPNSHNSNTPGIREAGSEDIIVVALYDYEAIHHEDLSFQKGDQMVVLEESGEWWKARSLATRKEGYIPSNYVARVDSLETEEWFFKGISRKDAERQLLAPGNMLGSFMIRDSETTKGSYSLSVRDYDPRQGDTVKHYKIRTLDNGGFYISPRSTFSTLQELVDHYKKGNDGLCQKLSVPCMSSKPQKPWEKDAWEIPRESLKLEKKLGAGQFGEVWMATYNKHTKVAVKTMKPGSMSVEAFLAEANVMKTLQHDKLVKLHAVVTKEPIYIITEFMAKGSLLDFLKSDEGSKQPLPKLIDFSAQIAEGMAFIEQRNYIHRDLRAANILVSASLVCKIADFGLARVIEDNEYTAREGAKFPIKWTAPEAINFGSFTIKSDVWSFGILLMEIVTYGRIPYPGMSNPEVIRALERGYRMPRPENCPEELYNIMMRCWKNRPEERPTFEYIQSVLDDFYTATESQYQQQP
PERK inhibitor: blocks human PERK kinase. CHO PERK-DD fusion, SEAP luminescence translation reporter. 220,000 compounds, 0.17% hits. inhibition, % at 5.6 µM;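 active = inhibition above the mean inhibition of all tested compounds plus 3 SD, set separately per screening campaign, cut at about 2.9% in these data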;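 also: PERK kinase domain activated by AP20187 dimerizer at 100 nM; 0% = DMSO with dimerizer and 100% = rapamycin at 8.4 µM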
Hck Nef conf: Hck-Nef kinase inhibition, confirmation | shares compounds with Hck Nef HTS | AID 463188 | calls only at 10 µM | Recombinant Hck-YEEI:Nef, Z-Lyte FRET kinase assay | 1,300 compounds, 28% hits;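 active = average inhibition of at least 50%, with Z-scores no higher than 3 in both the phospho-tyrosine peptide and fluorescence counterscreens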
Numbers without * were called inactive; i = inactive; nt = no result given; + = active, no number.

SMILES	MDM2 E3 inh	H9c2 TAG inh	Rad51 HR inh	PKD1 inh	Hck Nef HTS	PERK inhibitor	Hck Nef conf
Cn1c(=O)c2ncn(CC(=O)Nc3nc(-c4ccc(Cl)cc4)cs3)c2n(C)c1=O	-1.5	-2.9	-7.6	-3.1	23.0	0.1	nt
COc1ccccc1NS(=O)(=O)c1cccc(-n2c(O)c(C=Nc3ccccc3C(=O)O)c3ccccc3c2=O)c1	-8.7	2.1	4.4	nt	62.4*	-0.2	i
Cc1ccc(NC(=O)CCNC(=O)N2CC(=O)Nc3ccccc32)cc1Cl	nt	3.0	nt	nt	nt	nt	nt
CC(NCC1(N2CCOCC2)CCCCC1)C(=O)Nc1ccc(Cl)cc1Cl (stereo unspecified)	-4.9	-2.9	-10.8	0.5	-7.1	1.2	nt
O=C(O)c1cc(-c2ccco2)nn1-c1cccc(Cl)c1	-3.4	3.7	-40.2	-0.4	51.7*	0.3	i
Cc1nc(NC(=O)c2ccccc2)sc1-c1csc(Nc2ccc(C(=O)O)cc2)n1	nt	13.7	-0.4	nt	92.9*	1.0	i
COC(=O)Cc1ccc(OC(=O)c2cccc(S(=O)(=O)N3CCN(C)CC3)c2)cc1	nt	-2.3	nt	nt	nt	nt	nt
Cc1cc(-c2nc3cccnc3s2)ccc1NS(=O)(=O)c1cccs1	-23.3	-2.8	2.4	-4.0	94.6*	0.2	i
O=C(Cc1cccs1)N=Nc1c(O)[nH]c2ccc(Br)cc12	-1.3	-7.5	9.6	nt	22.1	0.1	nt
COc1ccc(C(=O)Nc2ccc(O)c3c(=O)cc(-c4cccc(Cl)c4)oc23)cc1	13.3	8.2	2.5	nt	82.8*	nt	i
CCOc1cc(N2CCOCC2)c(OCC)cc1NC(=O)c1ccccc1C	nt	3.3	nt	2.2	8.5	1.3	nt
CC(=O)Nc1ccc(Nc2nc(-c3sc(NC(C)=O)nc3C)cs2)cc1	nt	29.1	nt	nt	nt	nt	nt
C=CCNC(=O)c1onc(CSc2ccc(Cl)cc2)c1C(=O)O	-16.3	-8.6	-2.7	-16.4	0.1	1.5	nt
CCOc1cc(N2CCOCC2)c(OCC)cc1NC(=O)c1ccc2ccccc2n1	1.2	12.2	-85.3	-5.6	64.2*	-0.6	i
Fc1ccccc1CNC(=S)Nc1cccc(C(F)(F)F)c1	-0.3	nt	3.7	-3.6	3.0	1.2	nt
Cn1c(COc2ccccc2)nnc1SCC(=O)NNC(=O)C1CCCCC1	4.8	9.4	3.8	-0.9	16.6	0.3	nt
Cc1ccc(O)c(N=Cc2cc(Cc3ccccc3)cc([N+](=O)[O-])c2O)c1	-21.8	nt	-36.7	1.2	61.6*	-0.2	i
C[C@H](NC(=O)c1[nH]cnc1C(=O)Nc1ccc(CNC(=O)OC(C)(C)C)cc1)C(=O)OC(C)(C)C	-4.8	-2.2	4.8	nt	57.2*	nt	i
COc1ccccc1-c1cc(NC=O)c2ncc(-c3cccc(C(C)=O)c3)n2c1	nt	15.4	nt	nt	nt	nt	nt
Cc1cc(C)nc(N/N=C/c2cc(C)n(CC(F)(F)F)c2C)n1	-16.4	32.6	5.3	0.9	20.7	-0.1	nt
CCOC(=O)c1ccc(NC(=O)Cn2ncc(Cl)c(Cl)c2=O)cc1	10.3	54.6*	-4.8	6.8	58.7*	-0.9	+
Cc1c(C)c2cc(Cl)c(O)c(CN3CCCCC3)c2oc1=O	-2.7	nt	7.4	-0.4	66.9*	-0.6	i
Cc1ccc(C(=O)O)cc1NC(=S)NC(=O)c1ccc(-c2ccc(Cl)cc2)o1	-6.9	7.6	14.6	nt	56.1*	1.7	nt
C/C(=N\Nc1ccc(S(N)(=O)=O)cc1[N+](=O)[O-])c1ccc2c(c1)OCO2	-12.3	20.9	5.6	1.9	64.6*	0.5	+
O=C(O)CC1S/C(=N/N=C/c2ccc(-c3ccc(Cl)cc3[N+](=O)[O-])o2)NC1=O (stereo unspecified)	1.5	-30.2	-7.0	7.1	1.2	0.2	nt
COc1ccc(CCNc2ccc(C(CC(N)=O)NC(=O)Cc3ccc(Br)cc3)cc2[N+](=O)[O-])cc1 (stereo unspecified)	9.2	-0.9	-10.2	nt	57.2*	nt	i
O=C(c1cn(-c2ccccc2)nc1-c1cccs1)N1CCN(c2ccccc2)CC1	3.2	nt	1.8	0.4	-0.2	-1.9	nt
O=C(CCc1ccccc1)c1c(O)cc(O)cc1O	-23.4	nt	-3.2	nt	68.5*	nt	i
